Data reported in ChEMBL document CHEMBL5380838, “Novel Aryl Sulfonamide Derivatives as NLRP3 Inflammasome Inhibitors for the Potential Treatment of Cancer” (J Med Chem, 2023).
The source made the active and inactive calls. No cut-off for these calls is given here.

Key:
THP-1 [1] = assay: Suppression of caspase-1 p10 expression in LPS-treated human THP-1 cells at 1 to 1000 nM incubated for 30 mins followed by ATP stimulation for 1 hr […]; format: functional, cell-based; settings: dose 1-1000 nM, time 90.0 min
B16-F10 [2] = assay: Effect on ASC expression in cytosolic luciferase-transfected mouse B16-F10 cells xenografted in C57BL/6 mouse at 25 mg/kg, ip administered thrice weekly measured after 14 days by Western blot analysis; format: functional, organism-based; settings: time 14.0 day
Procedure, shortened: (§1)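 Tumors from luciferase-expressing B16-F10 grafts in C57BL/6 mice, dosed IP at 25 mg/kg thrice weekly (DMSO controls), were excised at endpoint and homogenized in sucrose/HEPES/IGEPAL lysis buffer. Lysates were western blotted and bands expressed as fold ratio over β-actin (n = 5).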

BMDM [3] = assay: Effect on AIM2 inflammasome activation in LPS-treated mouse BMDM cells assessed as IL-1beta release at 1 uM incubated for 30 mins followed by Poly (dA:dT) stimulation for 4 hrs by ELISA method; format: functional, cell-based; settings: time 270.0 min
Procedure, shortened: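 BMDMs primed with LPS 100 ng/mL for 3 h, then compound 1 µM in serum-free medium for 30 min, then poly(dA:dT) 1 µg/mL transfected with lipofectamine 2000 for 4 h; supernatant mouse IL-1β by ELISA.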

THP-1 [4] = assay: Suppression of caspase-1 expression in LPS-treated human THP-1 cells at 1 to 1000 nM incubated for 30 mins followed by ATP stimulation for 1 hr by […]; format: functional, cell-based; settings: dose 1-1000 nM, time 90.0 min
Procedure, shortened: (§2)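 PMA-differentiated THP-1 cells (1 × 10^6/well) primed with LPS 1 µg/mL for 3 h, then DMSO or compound in serum-free medium for 30 min, then 5 mM ATP for 1 h. RIPA lysates (20 µg) and concentrated supernatants run on SDS-PAGE and western blotted for NLRP3, ASC, caspase-1 and IL-1β, normalized to GAPDH; three independent experiments.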

[5] = Metabolic stability in human liver microsomes assessed as intrinsic clearance measured per mg protein at 1 uM measured upto 60 mins by LC-MS/MS analysis; format: ADME, Microsome; settings: read-out: CLH
Procedure, shortened: (§3)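 Pooled human or CD-1 male mouse liver microsomes at 0.5 mg/mL with test compound 1 µM in 50 mM phosphate pH 7.4 and 3 mM MgCl2, preincubated 10 min at 37 °C. Percent parent remaining vs 0 min measured by LC-MS/MS. Cli = k/microsomal conc. × 1000; mean ± SD, n = 2.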

Mus musculus [6] = assay: Antiinflammatory activity in LPS-induced C57BL/6 mouse assessed as reduction in IL-1beta production in peritoneal exudate at 25 mg/kg, ip pretreated for 30 mins followed by LPS induction measured after 4 hrs by ELISA method; format: functional, organism-based; settings: time 4.5 hrs
Procedure, shortened: (§4)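 C57BL/6 mice given inhibitor 25 mg/kg IP (vehicle DMSO) 30 min before IP LPS 1 mg/kg; after 4 h, peritoneal exudate and blood collected, plasma from centrifugation 1000g 15 min 4 °C; IL-1β measured by ELISA; mean ± SEM of three independent experiments.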

THP-1 [7] = assay: Suppression of IL-1beta processing in LPS-treated human THP-1 cells at 1 to 1000 nM incubated for 30 mins followed by ATP stimulation for 1 hr by ELISA method; format: functional, cell-based; settings: dose 1-1000 nM, time 90.0 min
BMDM [8] = assay: Effect on NLRP3-ASC interaction in LPS-treated mouse BMDM cells at 1 uM incubated for 30 mins followed by ATP stimulation for 1 hr by co-immunoprecipitation based Western blot analysis; format: functional, cell-based; settings: time 90.0 min
Procedure, shortened: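 BMDMs (1 × 10^7) primed with LPS 2 h, treated 1 µM compound 30 min, then ATP 1 h; lysed in HEPES/NaCl/glycerol/EDTA/0.5% Triton buffer with protease/phosphatase inhibitors; NLRP3–ASC co-immunoprecipitation, bait eluted in Laemmli buffer, western blot; representative of three independent experiments.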

B16-F10 [9] = assay: Antitumor activity against cytosolic luciferase-transfected mouse B16-F10 cells xenografted in C57BL/6 mouse assessed as tumor reduction at 25 mg/kg, ip administered thrice weekly measured after 14 days by bioluminescence assay; format: functional, organism-based; settings: time 14.0 day
Procedure, shortened: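 Female C57BL/6 mice aged 6–8 weeks inoculated subcutaneously with 1 × 10^6 B16-F10 cells stably expressing cytosolic luciferase. From day 5, IP dosing of 25 mg/kg thrice weekly, DMSO for controls, five mice per group. Imaging after IP D-luciferin 150 mg/kg under 2.5% isoflurane, read after 15 min. Caliper volume = π/6 × a × b². Tumors excised day 14.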

B16-F10 [10] = assay: Effect on NLRP3 expression in cytosolic luciferase-transfected mouse B16-F10 cells xenografted in C57BL/6 mouse at 25 mg/kg, ip administered thrice weekly measured after 14 days by Western blot analysis; format: functional, organism-based; settings: time 14.0 day; procedure, shortened: as §1
Mus musculus [11] = assay: Antiinflammatory activity in LPS-induced C57BL/6 mouse assessed as reduction in IL-1beta production in plasma at 25 mg/kg, ip pretreated for 30 mins followed by LPS induction measured after 4 hrs by ELISA method; format: functional, organism-based; settings: time 4.5 hrs; procedure, shortened: as §4
BMDM [12] = assay: Effect on NLRC4 inflammasome activation in LPS-treated mouse BMDM cells assessed as IL-1beta release at 1 uM incubated for 30 mins followed by Salmonella typhimurium flagellin stimulation for 2 hrs by ELISA method; format: functional, cell-based; settings: time 150.0 min
Procedure, shortened: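 BMDMs primed with LPS 100 ng/mL for 3 h, then compound 1 µM in serum-free medium for 30 min, then flagellin 100 ng/mL for 2 h; supernatant mouse IL-1β by ELISA.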

THP-1 [13] = assay: Suppression of ASC expression in LPS-treated human THP-1 cells at 1 to 1000 nM incubated for 30 mins followed by ATP stimulation for 1 hr […]; format: functional, cell-based; settings: dose 1-1000 nM, time 90.0 min; procedure, shortened: as §2
B16-F10 [14] = assay: Antiproliferative activity against cytosolic luciferase-transfected mouse B16-F10 cells xenografted in C57BL/6 mouse assessed as effect on cell growth at 25 mg/kg, ip administered thrice weekly measured after 5 days; format: functional, organism-based; settings: time 5.0 day
[15] = Metabolic stability in mouse liver microsomes assessed as intrinsic clearance measured per mg protein at 1 uM measured upto 60 mins by LC-MS/MS analysis; format: ADME, Microsome; settings: read-out: CLH; procedure, shortened: as §3
[16] = Metabolic stability in human liver microsomes assessed as half life measured per mg protein at 1 uM measured upto 60 mins by LC-MS/MS analysis; format: ADME, Microsome; procedure, shortened: as §3
THP-1 [17] = assay: Suppression of NLRP3 expression in LPS-treated human THP-1 cells at 1 to 1000 nM incubated for 30 mins followed by ATP stimulation for 1 hr […]; format: functional, cell-based; settings: dose 1-1000 nM, time 90.0 min
B16-F10 [18] = assay: Effect on pro-IL-1beta expression in cytosolic luciferase-transfected mouse B16-F10 cells xenografted in C57BL/6 mouse at 25 mg/kg, ip administered thrice weekly measured after 14 days by Western blot analysis; format: functional, organism-based; settings: time 14.0 day; procedure, shortened: as §1
B16-F10 [19] = assay: Effect on cleaved caspase-1 expression in cytosolic luciferase-transfected mouse B16-F10 cells xenografted in C57BL/6 mouse at 25 mg/kg, ip administered thrice weekly measured after 14 days by Western blot analysis; format: functional, organism-based; settings: time 14.0 day; procedure, shortened: as §1
THP-1 [20] = assay: Suppression of pro-IL-1beta expression in LPS-treated human THP-1 cells at 1 to 1000 nM incubated for 30 mins followed by ATP stimulation for 1 hr […]; format: functional, cell-based; settings: dose 1-1000 nM, time 90.0 min
BMDM [21] = assay: Effect on ASC level in LPS-treated mouse BMDM cells at 1 uM incubated for 30 mins followed by ATP stimulation for 1 hr by Hoechst staining based microscopy; format: functional, cell-based; settings: time 90.0 min
Procedure, shortened: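 BMDMs primed with LPS 1 µg/mL for 2 h, given DMSO or compound 1 µM for 30 min, then 5 mM ATP for 1 h. Cells fixed in 4% PFA, permeabilized with 0.1% Triton X-100, stained with anti-ASC overnight at 4 °C plus fluorescent secondary, nuclei Hoechst 1 µM; confocal imaging with 63× oil objective.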

B16-F10 [22] = assay: Antiproliferative activity against LPS-treated mouse B16-F10 cells co-cultured with mouse peritoneal macrophages assessed as decrease in cell growth at 1 uM incubated for 30 mins followed by ATP stimulation for 1 hr measured after 48 hrs by cell counting method; format: functional, cell-based; settings: time 49.5 hrs
Procedure, shortened: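 Transwell co-culture (0.4 µm pores), 48 h: peritoneal macrophages from C57BL/6 mice (2 × 10^5, lower well) primed with LPS 1 µg/mL 2 h, then DMSO or compound 1 µM 30 min, then ATP 1 h; B16-F10 cells (2 × 10^3) in upper insert; tumor cells removed after 48 h and counted by image-based cytometer.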

[23] = Metabolic stability in mouse liver microsomes assessed as half life measured per mg protein at 1 uM measured upto 60 mins by LC-MS/MS analysis; format: ADME, Microsome; procedure, shortened: as §3
THP-1 [24] = assay: Cytotoxicity against human THP-1 cells assessed as reduction in cell viability at 1 uM measured after 48 hrs by RealTime-Glo MT assay; format: toxicity, cell-based; settings: thp-1, 48 h
Procedure, shortened: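 THP-1 cells (10 × 10^4/well) treated with inhibitors at 1 µM and kept 48 h; RealTime-Glo reagent added, luminescence read every 12 h as a proxy for metabolically active cells; means of RLU ± SEM.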

B16-F10 [25] = assay: Effect on total caspase-1 expression in cytosolic luciferase-transfected mouse B16-F10 cells xenografted in C57BL/6 mouse at 25 mg/kg, ip administered thrice weekly measured after 14 days by Western blot analysis; format: functional, organism-based; settings: time 14.0 day; procedure, shortened: as §1

Compound | Activity (THP-1 [1]) | Activity (B16-F10 [2]) | Activity (BMDM [3]) | Activity (THP-1 [4]) | microsomal CLint at 1 µM [5] [µL/min/mg] | Activity (Mus musculus [6]) | Activity (THP-1 [7]) | Activity (BMDM [8]) | Activity (B16-F10 [9]) | Activity (B16-F10 [10]) | Activity (Mus musculus [11]) | Activity (BMDM [12]) | Activity (THP-1 [13]) | Activity (B16-F10 [14]) | microsomal CLint at 1 µM [15] [µL/min/mg] | half-life at 1 µM [16] [min] | Activity (THP-1 [17]) | Activity (B16-F10 [18]) | Activity (B16-F10 [19]) | Activity (THP-1 [20]) | other results
Nc1ccc(S(=O)(=O)N2Cc3ccccc3C[C@H]2C(=O)Nc2c3c(cc4c2CCC4)CCC3)cc1 | Active | inactive | inactive | inactive | 28.7 | Active | Active | inactive | Active | inactive | Active | inactive | inactive | inactive | 270 | 48.3 | inactive | inactive | inactive | inactive | Activity (BMDM [21]): inactive; Activity (B16-F10 [22]): Active; half-life at 1 µM [23]: 5.1 min; Activity (THP-1 [24]): Non-Toxic; Activity (B16-F10 [25]): inactive
Nc1ccc(S(=O)(=O)N[C@@H](Cc2ccc(O)cc2)C(=O)Nc2c3c(cc4c2CCC4)CCC3)cc1 | Active | inactive | inactive | inactive | 31.9 | Active | Active | inactive | Active | inactive | Active | inactive | inactive | inactive | 124 | 46.2 | inactive | inactive | inactive | inactive | Activity (BMDM [21]): inactive; Activity (B16-F10 [22]): Active; half-life at 1 µM [23]: 11.2 min; Activity (THP-1 [24]): Non-Toxic; Activity (B16-F10 [25]): inactive
